Measurements of several laboratories.
Compare with care: the assays were run in different laboratories.
CDK8: Cyclin-dependent kinase 8 (CDK8, Homo sapiens, UniProt P49336)
CDK8 with cyclin C: Cyclin-dependent kinase 8, with cyclin C (CDK8, Homo sapiens, UniProt P49336)

Structure (SMILES)	target	assay	conditions	quantity	result
Cn1c2c(Cl)c(Cl)ccc2c2cc(N)[nH]c(=O)c21	CDK8	thermal stability, DSF	10 µM	ΔTm	0.7 °C
O=C(N1CCS(=O)(=O)CC1)N1C[C@H](c2ccc(OC(F)(F)F)cc2)C[C@H](c2nc(C3CC3)no2)C1	CDK8	cell-free assay, competition with immobilised ligand	1 µM	remaining binding	100%
Cn1c2c(c3ccc(Cl)c(Cl)c31)C(C#N)C1(CCCCC1)NC2=O (racemic)	CDK8	thermal stability, DSF	10 µM	ΔTm	0.4 °C
Nc1ncnc2occ(-c3ccc(NC(=O)Nc4cc(C(F)(F)F)ccc4F)cc3)c12	CDK8	cell-free assay, inhibitor	20 µM	remaining signal	2%
CC(C)(C)c1nc(-c2cccc(NS(=O)(=O)c3c(F)cccc3F)c2F)c(-c2ccnc(N)n2)s1	CDK8 with cyclin C	enzyme activity, inhibitor, radiometric	1 µM	remaining activity	109%
Cn1c2c(c3ccccc31)C(C#N)C(C)(C)NC2=O (stereo not shown)	CDK8	thermal stability, DSF	10 µM	ΔTm	0.8 °C
Cc1ccc(C(=O)Nc2ccc(CN3CCN(C)CC3)c(C(F)(F)F)c2)cc1C#Cc1cnc2cccnn12	CDK8	enzyme activity, inhibitor	23.5 nM	remaining activity	9.5%
CC(C)CC(=O)N1CCc2nc(-c3ccc(Br)cc3)nc(N(C)Cc3ccccc3)c2C1	CDK8	cell-free assay, competition with immobilised ligand	0.1 µM	remaining binding	82%
CN1CCN(C(=O)c2ccc3cc(CCNc4ccnc5ccc(C#N)cc45)ccc3c2)CC1	CDK8 with cyclin C	binding, TR-FRET		kon	878000 M⁻¹ s⁻¹
NS(=O)(=O)c1cc(NC(=O)Cc2ccccc2)ccc1Oc1cccc(Cl)c1	CDK8	cell-free assay, competition with immobilised ligand	1 µM	remaining binding	68%
Cc1sc(C(=O)NC2COC2)cc1-n1cc(NC(=O)Nc2c(F)cccc2Cl)cn1	CDK8 with cyclin C	enzyme activity, inhibitor	10 µM	remaining activity	92.7%
CS(=O)(=O)N1CCCC(NC(=O)[C@H](CCC2CCCCC2)NC(=O)c2ccc(CNC(=O)c3cnc4ccccn34)cc2)C1 (stereo partly shown)	CDK8	cell-free assay, competition with immobilised ligand	0.1 µM	remaining binding	42%
CC1(C)NC(=O)c2[nH]c3c(Cl)c(Cl)ccc3c2C1C#N (stereo not shown)	CDK8	thermal stability, DSF	10 µM	ΔTm	0.5 °C
